Screening results from PubChem.
HCV core dimer: inhibitors of HCV core protein dimerization, primary screen, biochemical, TR-FRET, high-throughput | TR-FRET GST/Flag-core106 dimerization, 1536-well | inhibition, % at 5 µM | actives 0.33% (n = 300,000) | AID 1899, 2009;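 active means inhibition above the mean of all tested compounds plus 3 SD, set per screening campaign, cut at about 45% in these data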
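System – GST-tagged and Flag-tagged HCV core protein residues 1-106 · Repeats – one well for each compound · Technique – TR-FRET 671 and 617 nm emission · Doses – one concentration, 5 µM, in 0.5% DMSO · Times – 4 h, 22.5 °C incubation · Also added – Eu donor and XL665 acceptor anti-tag antibodies · Measure – percent inhibition of core106 dimerization signal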
HSF1 inhib: HSF1 inhibitors in luciferase reporter cells, primary screen, cell-based, NIH3T3, luminescence; activity change, negative = inhibition, % at 7.5 µM (by protocol); actives 0.77% (n = 300,000); AID 2098, 2009; NIH3T3-HGL HSE-luciferase, MG132-induced, luminescence 8 h; hits give low values;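 active means more than half of replicate wells show activity change below -50%, luminescence cut by over half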;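 further: luciferase reports HSF-1 transcriptional activity via heat shock element; 0% = median of DMSO wells and -100% = zero luminescence signal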
HSF-1 act: HSF-1 activators, primary screen, NIH3T3-HGL cells, MG132 stress, luminescence, single point. NIH3T3-HGL HSF-1 luciferase reporter, 8 h; 100% = twice DMSO control signal. activation, % at 9 µM. actives 1.7% (n = 300,000). AID 504408, 2011;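 active means mean replicate activation of at least 50% with a set share of replicates each reaching 50%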;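 further: 0% = median of the neutral control wells and 100% = twice that signal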
FID counter: compounds displacing fluorescent DNA intercalator, primary screen, artefact control for HCV NS3 helicase inhibitor project, biochemical, FID fluorescence | DNA fluorescent intercalator displacement | inhibition, % at 7.9 µM | actives 0.17% (n = 290,000) | AID 1845, 2009; in the data active means inhibition above about 37%;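 further: 0% = vehicle and 100% = reference compound; higher means more ethidium bromide displaced from hairpin DNA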
NS3 helicase inh: inhibitors of HCV NS3 helicase, primary screen, biochemical, Cy5 molecular beacon fluorescence; Hepatitis C virus NS3 helicase; NS3 helicase DNA unwinding; inhibition, % at 10.9 µM; actives 0.56% (n = 290,000); AID 1800, 2009;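 active means inhibition above the mean of all tested compounds plus 3 SD, set per campaign, cut at about 35% in these data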;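 further: 0% = DMSO wells and 100% = thioflavine S control wells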
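Assay system – hepatitis C virus NS3 helicase domain fragment enzyme · Buffer or medium – MOPS pH 6.5, MgCl2, DTT, Tween20, BSA · Reagent – Cy5/quencher beacon DNA duplex and ATP to start · Compound – single 10.9 µM dose · Timing – 1 h at 25 °C · Technique – Cy5 beacon fluorescence read at start and 1 h · Measure – % inhibition of unwinding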
HSP90 refold inh: HSP90 inhibitors, primary screen, cell lysate, luminescence; Heat shock protein HSP 90 (rabbit reticulocyte lysate; luciferase refolding); Rabbit reticulocyte lysate, luciferase refolding luminescence, 3 h; inhibition, % at 5.6 µM; actives 0.91% (n = 290,000);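 active means inhibition above the screen-wide mean plus 3 SD, computed separately per campaign, cut at about 16% in these data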;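 further: 0% = DMSO wells and 100% = 60 µM geldanamycin wells; inhibitors lower the luminescence because luciferase stays unfolded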
Numbers without * were called inactive; . = no result given. Rows were chosen to be rich in hits. Some 3.9% of all compounds tested hit in one or more screens of this group.

SMILES | HCV core dimer | HSF1 inhib | HSF-1 act | FID counter | NS3 helicase inh | HSP90 refold inh
CCOC(=O)CSc1nc2c(sc(=S)n2Cc2ccco2)c(=O)n1-c1ccc(F)cc1 | 12 | 41 | 80* | 2 | 7 | 1
O=C(Oc1cccc([N+](=O)[O-])c1)c1cc(-c2ccccc2)nc2ccccc12 | -4 | 56 | 75* | -2 | 14 | 0
COc1ccc(CN(C)C(C)C(=O)Nc2ccc(S(=O)(=O)N3CCOCC3)cc2)c(OC)c1 (stereo unspecified) | 1 | -15 | -4 | 8 | -6 | 3
COC(=O)[C@@]1(Cc2ccc(OC)cc2)[C@@H]2C(=CC(=O)[C@H]2CC(=O)C(=O)N(C)C)CN1C(=O)c1ccccc1 | 8 | . | . | -44 | 1 | 3
COC(=O)c1c(N2C(=O)[C@H]3[C@@H](C2=O)[C@]2(C(=O)Nc4c(C)cccc42)N2CCC[C@@H]32)sc(C)c1C | 37 | -74* | -79 | -46 | 11 | -4
C=CCn1c(C)cc(C2=NNC(=NC(C)(C)C)SC2)c1C | -2 | 10 | 31 | -3 | -4 | 5
COc1cccc(/C=N/Nc2nc(-c3cccnc3)nc3ccccc23)c1 | 4 | 1 | 1 | -21 | -2 | -2
O=C(Nc1ccccc1Cl)NC1(C(=O)NCc2cccnc2)CCCCC1 | -18 | -6 | -25 | -15 | 22 | 2
Fc1ccc(-c2cn3cc(C(F)(F)F)cc(Cl)c3n2)cc1 | 3 | 43 | 83* | -1 | -1 | 0
CCC1(c2ccccc2)NC(=S)N(c2ccc(C)c(C)c2)N1 (stereo unspecified) | -2 | 21 | 52* | -7 | 6 | -2
COc1ccc(C(=O)Nc2cccc(C)c2)cc1 | -2 | 14 | 62* | -1 | 0 | 10
O=C(NC(C(=O)N/N=C/c1c2ccccc2cc2ccccc12)c1n[nH]c(=O)c2ccccc12)c1ccccc1 (stereo unspecified) | 47* | 12 | 24 | -24 | -28 | 5
O=C(NCCC1CCCCN1S(=O)(=O)c1ccccc1)C(=O)NC1CC1 (stereo unspecified) | 0 | 5 | 5 | . | . | .
Cc1ccsc1C(=O)OCc1csc(-c2ccccc2)n1 | 1 | 22 | 59* | -8 | -2 | 0
COc1ccc(CNC(=O)CN(Cc2ccccc2)C(=O)CCC(=O)Nc2nccs2)cc1 | 0 | 24 | 70* | -33 | -7 | 3
COc1ccccc1OCCCOc1ccc([N+](=O)[O-])cc1Cl | -2 | 57 | 65* | 0 | -3 | -3
O=C(Nc1nnc(SCc2ccc(F)cc2)s1)C1CC(=O)N(c2ccc3c(c2)OCCO3)C1 (stereo unspecified) | 16 | -6 | -8 | -7 | -2 | -5
CCOC(=O)C1(CC2CCCCO2)CCN(C(=O)Nc2ccccc2)CC1 (stereo unspecified) | -2 | 11 | 6 | -15 | 7 | -3
Cc1cc(C)c(S(=O)(=O)/N=C2\C=C(NS(=O)(=O)c3ccccc3)C(=O)c3ccccc32)c(C)c1 | 2 | 11 | 30 | 14 | 24 | -5
CCOC(=O)C(NS(=O)(=O)c1ccc(Br)cc1)C(C)C (stereo unspecified) | 0 | 24 | 55* | -7 | 1 | 1
CCOC(=O)c1c(NC(=O)c2cccs2)sc2c1CCN(C(=O)OCC)C2 | 12 | 35 | 71* | -11 | -5 | 1
COc1ccc2[nH]c3c(N4CCc5ccccc5C4)ncnc3c2c1 | -13 | 71 | 64* | 8 | -45 | -5
Cn1cc(Cl)c(C(=O)Nc2nc3ccc(Cl)cc3s2)n1 | 0 | 23 | 57* | -1 | -11 | -2
COC(=O)c1c(CSc2ccc(C)c(C)c2)noc1C(=O)NCc1ccc(OC)cc1 | 21 | 9 | 9 | -18 | -9 | 3
CC(=O)Nc1ccc(S(=O)(=O)NC2=C(N3CCN(c4ccc(F)cc4)CC3)C(=O)c3ccccc3C2=O)cc1 | -2 | 61 | 75* | 1 | -1 | 4
